Test [1] deals with T1, Nicotinamidase/pyrazinamidase (Mycolicibacterium smegmatis) (UniProt Q9ZHK8).
T1 sequence (whole entry): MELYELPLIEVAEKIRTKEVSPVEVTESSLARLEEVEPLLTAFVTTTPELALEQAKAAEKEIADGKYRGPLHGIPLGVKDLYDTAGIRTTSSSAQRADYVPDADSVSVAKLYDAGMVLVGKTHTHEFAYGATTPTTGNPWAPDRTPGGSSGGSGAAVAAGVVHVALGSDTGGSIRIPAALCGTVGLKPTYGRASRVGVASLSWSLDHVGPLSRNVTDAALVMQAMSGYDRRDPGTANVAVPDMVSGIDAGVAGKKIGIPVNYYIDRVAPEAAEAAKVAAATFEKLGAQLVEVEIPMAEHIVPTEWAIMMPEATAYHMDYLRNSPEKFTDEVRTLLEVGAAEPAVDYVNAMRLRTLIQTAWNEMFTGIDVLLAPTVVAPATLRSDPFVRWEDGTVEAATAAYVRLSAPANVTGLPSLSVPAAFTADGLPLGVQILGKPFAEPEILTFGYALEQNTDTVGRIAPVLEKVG
Kind of test: Activity of PzaA in Mycobacterium smegmatis mc27036 assessed as compound turnover per ml of microbial cells after 30 mins by […] analysis. Put shortly: (§1)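 Whole-cell colorimetric amidase assay: log-phase cells were pelleted and resuspended in sterile water with 0.05% tyloxapol. Substrate (PZA or 5-Cl PZA) was added to 2 mM at 37°C with shaking and sampled at intervals. Clarified aliquots received ferrous ammonium sulfate (20 mM final), stood 30 min at 4°C, were re-spun, and were read at OD468. Extinction coefficients were 0.68 (PA) and 0.47 (5-Cl PA) per mM. Activity is nmol/min per ml of cells (OD600).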

Test [2] relates to Mycolicibacterium smegmatis. Kind of test: Antimicrobial activity against Mycobacterium smegmatis mc27038 harboring attBL5::Ptc::pzaAMsmeg from Mycobacterium smegmatis mc2155 after 48 hrs by broth microdilution method. The conditions noted are these: mc27038, 48 h. In kind it is functional. The method in brief: (§2)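 Broth MIC: exponentially growing cells were diluted to 10^6 CFU/ml in supplemented 7H9 across a range of PZA or 5-Cl PZA concentrations. Medium was adjusted to pH 5.2 where indicated. Cultures were incubated 2 days at 37°C. The MIC is the lowest concentration preventing visible growth. Plasmid-borne amidases were induced with 50 ng/ml anhydrotetracycline.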

In test [3] the test system is Mycobacterium tuberculosis. Kind of test: Antimicrobial activity against Mycobacterium tuberculosis H37Ra after 11 days by broth microdilution method at pH 6.8. In kind it is functional. The conditions noted are these: 264 h. Put shortly: (§3)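 Tubercle bacilli were diluted to 10^6 CFU/ml in supplemented 7H9 containing graded PZA or 5-Cl PZA, at pH 6.0 or neutral pH 6.8. Cultures were incubated 11 days at 37°C. The MIC is the lowest concentration blocking visible growth. Integrated amidase constructs were induced with 50 ng/ml anhydrotetracycline.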
A general note: In broth dilution the organism is exposed to a series of concentrations in liquid medium.

Test [4] deals with Mycolicibacterium smegmatis. Kind of test: Antimicrobial activity against Mycobacterium smegmatis mc27036 harboring deltaMSMEG_1090 from Mycobacterium smegmatis mc22612 after 48 hrs by broth microdilution method. The format is functional. As to conditions: mc27036, 48 h. The method in brief: as §2
Test [5] concerns Mycolicibacterium smegmatis. Kind of test: Antimicrobial activity against 5-Cl PZA-resistant Mycobacterium smegmatis mc22612after 48 hrs by broth microdilution method. The format is functional. As to conditions: mc22612, 48 h.
For test [6], the system named is Mycolicibacterium smegmatis. Kind of test: Antimicrobial activity against Mycobacterium smegmatis mc27032 harboring deltaMSMEG_1088 from Mycobacterium smegmatis mc2155 after 48 hrs by broth microdilution method. The format is functional. As to conditions: mc27032, 48 h. Put shortly:
as §2

The target of test [7] is T1, Nicotinamidase/pyrazinamidase (Mycolicibacterium smegmatis). Kind of test: Activity of PzaA in Mycobacterium smegmatis mc27034 assessed as compound turnover per ml of microbial cells after 30 mins by […] analysis. The method in brief: as §1
The subject of test [8] is Mycolicibacterium smegmatis. Kind of test: Antimicrobial activity against Mycobacterium smegmatis mc27035 harboring deltaMSMEG_1090 from Mycobacterium smegmatis mc2155 after 48 hrs by broth microdilution method. The format is functional. As to conditions: mc27035, 48 h. The method in brief:
as §2

The target of test [9] is T1, Nicotinamidase/pyrazinamidase (Mycolicibacterium smegmatis). Kind of test: Activity of PzaA in Mycobacterium smegmatis mc2155 assessed as compound turnover per ml of microbial cells after 30 mins by […] analysis.
For test [10] the target is unchanged. Kind of test: Activity of PzaA in Mycobacterium smegmatis mc27031 assessed as compound turnover per ml of microbial cells after 30 mins by […] analysis. Put shortly:
as §1

Test [11] has as its system Mycolicibacterium smegmatis. Kind of test: Antimicrobial activity against Mycobacterium smegmatis mc2155 after 48 hrs by broth microdilution method. The format is functional. As to conditions: mc2155, 48 h.
Test [12] addresses T1, Nicotinamidase/pyrazinamidase (Mycolicibacterium smegmatis). Kind of test: Activity of PzaA in Mycobacterium smegmatis mc27038 assessed as compound turnover per ml of microbial cells after 30 mins by […] analysis. The method in brief:
as §1

In test [13] the test system is Mycolicibacterium smegmatis. Kind of test: Antimicrobial activity against Mycobacterium smegmatis mc27031 harboring MSMEG_1088::magellan4 after 48 hrs by broth microdilution method. The format is functional. The conditions noted are these: mc27031, 48 h. Put shortly: as §2
Test [14] addresses T1, Nicotinamidase/pyrazinamidase (Mycolicibacterium smegmatis). Kind of test: Activity of PzaA in Mycobacterium smegmatis mc27032 assessed as compound turnover per ml of microbial cells after 30 mins by […] analysis. Put shortly: as §1
Test [15] relates to Mycolicibacterium smegmatis. Kind of test: Antimicrobial activity against Mycobacterium smegmatis mc27034 harboring deltaMSMEG_1090 from Mycobacterium smegmatis mc27031 after 48 hrs by broth microdilution method. The format is functional. The conditions noted are these: mc27034, 48 h. Put shortly:
as §2

Test [16] relates to Mycolicibacterium smegmatis. Kind of test: Inhibition of Fatty acid synthase type 1 in Mycobacterium smegmatis mc2155 at 2.5 mg/ml after 2 hrs by HPLC. Put shortly:
(§4)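 FAS I activity: mid-log cells (OD600 0.5) were resuspended to OD600 0.2 in 7H9 with 0.2% dextrose and 0.05% tyloxapol, pH 5.1, plus 2.5 mg/ml PZA, for 2 h at 37°C. They were pulsed with [1-14C]acetate (1 μCi/ml) for a further 2 h. Lipids were extracted, saponified, and derivatized to p-bromophenacyl esters. 14C-palmitate was quantified by reverse-phase HPLC.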

Test [17] concerns Mycolicibacterium smegmatis. Kind of test: Antimicrobial activity against 5-Cl-PZA-resistant Mycobacterium smegmatis mc27037 after 48 hrs by broth microdilution method. In kind it is functional. The conditions noted are these: mc27037, 48 h. Put shortly: as §2
The target in test [18] is T1, Nicotinamidase/pyrazinamidase (Mycolicibacterium smegmatis). Kind of test: Activity of PzaA in Mycobacterium smegmatis mc27037 assessed as compound turnover per ml of microbial cells after 30 mins by […] analysis. The method in brief:
as §1

The target in test [19] is T2, PYRAZINAMIDASE/NICOTINAMIDAS PNCA (PZase) (Mycobacterium tuberculosis) (UniProt Q50575).
T2 sequence (whole entry): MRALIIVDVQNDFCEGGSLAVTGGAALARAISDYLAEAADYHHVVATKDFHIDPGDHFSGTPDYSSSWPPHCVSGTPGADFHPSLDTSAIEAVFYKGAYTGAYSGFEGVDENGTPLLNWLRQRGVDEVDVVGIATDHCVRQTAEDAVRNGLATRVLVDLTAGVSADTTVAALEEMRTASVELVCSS
Kind of test: Activity of PncA in Mycobacterium tuberculosis H37Ra assessed as compound turnover per ml of microbial cells after 30 mins by […] analysis. Put shortly: as §1

The subject of test [20] is Mycobacterium tuberculosis. Kind of test: Antimicrobial activity against Mycobacterium tuberculosis H37Ra after 11 days by broth microdilution method at pH 6. The format is functional. The conditions noted are these: 264 h. The method in brief:
as §3

The target in test [21] is T1, Nicotinamidase/pyrazinamidase (Mycolicibacterium smegmatis). Kind of test: Activity of PzaA in Mycobacterium smegmatis mc27035 assessed as compound turnover per ml of microbial cells after 30 mins by […] analysis. Put shortly: as §1
Test [22] shares this target. Kind of test: Activity of PzaA in Mycobacterium smegmatis mc22612 assessed as compound turnover per ml of microbial cells after 30 mins by […] analysis.
The test system of test [23] is Mycolicibacterium smegmatis. Kind of test: Inhibition of Fatty acid synthase type 1 in Mycobacterium smegmatis mc27031 at 2.5 mg/ml after 2 hrs by HPLC. The method in brief:
as §4

In test [24] the test system is Mycolicibacterium smegmatis. Kind of test: Inhibition of Fatty acid synthase type 1 in Mycobacterium smegmatis mc2155 at 250 ug/ml after 2 hrs by HPLC.
Test [25] relates to Mycolicibacterium smegmatis. Kind of test: Inhibition of Fatty acid synthase type 1 in Mycobacterium smegmatis mc27031 at 1500 ug/ml after 2 hrs by HPLC.

Values after ≈ are worked out from the molar mass of the structure shown. Active and inactive are the calls of the source. The rule behind the calls is not given here.

As usually defined, the MIC is the least concentration at which growth counts as inhibited. A lower MIC goes with inhibition by little substance. In the case of `NC(=O)c1cnccn1` [PYRAZINAMIDE], the Activity in test [1] worked out at 1.2 nmol/min; in test [7] it was 1.2 nmol/min; in test [9], 0.85 nmol/min; in test [10] it was 100 nmol/min; in test [12], 34 nmol/min; in test [14] it was 65 nmol/min. The Activity came out at 100 nmol/min in [18], 0.23 nmol/min in [19], 0.95 nmol/min in [21] and 32 nmol/min in test [22]. The MIC in [2] was over 4000 µg/mL; in test [3], 62.5 µg/mL (≈ 508 µM); in test [4] it was over 4000 µg/mL; in [5], over 4000 µg/mL; in [6], 150 µg/mL (≈ 1220 µM); in test [8], over 4000 µg/mL. Also, the MIC in test [11] was over 4000 µg/mL; in test [13], 150 µg/mL (≈ 1220 µM); in test [15], over 4000 µg/mL; in test [17] it was 150 µg/mL (≈ 1220 µM); in [20] it was over 1000 µg/mL. Further, in test [16], the inhibition result is “Active”. Besides, in test [23], the inhibition entry is “inactive”.

Turning to `NC(=O)c1cnc(Cl)cn1`, the Activity in test [1] came to 1.2 nmol/min; in test [7] it was 1.2 nmol/min; in [9] it was 0.85 nmol/min; in [10], 100 nmol/min; in test [12] it was 34 nmol/min; in [14] it was 65 nmol/min. Besides, the Activity in [18] amounted to 100 nmol/min; in test [19], 0.15 nmol/min; in test [21], 0.95 nmol/min; in [22], 32 nmol/min. The MIC came to 125 µg/mL (≈ 793 µM) in [2]; 200 µg/mL (≈ 1270 µM) in test [3]; 25 µg/mL (≈ 159 µM) in test [4]; 125 µg/mL (≈ 793 µM) in test [5]; 125 µg/mL (≈ 793 µM) in test [6]; 25 µg/mL (≈ 159 µM) in test [8]. In addition, the MIC in test [11] is 25 µg/mL (≈ 159 µM); in test [13], 125 µg/mL (≈ 793 µM); in [15], 25 µg/mL (≈ 159 µM); in test [17], 125 µg/mL (≈ 793 µM); in test [20], 25 µg/mL (≈ 159 µM). The result in test [24] and in [25] was Active.

The record behind these values is ChEMBL document CHEMBL1687813 (Antimicrob Agents Chemother, 2010).
